Measurements from different studies.
Protocols differ between the studies behind these lines.
Target: Muscarinic acetylcholine receptor M4 (CHRM4, Homo sapiens, UniProt P08173)
One construct used (P08173 1-479): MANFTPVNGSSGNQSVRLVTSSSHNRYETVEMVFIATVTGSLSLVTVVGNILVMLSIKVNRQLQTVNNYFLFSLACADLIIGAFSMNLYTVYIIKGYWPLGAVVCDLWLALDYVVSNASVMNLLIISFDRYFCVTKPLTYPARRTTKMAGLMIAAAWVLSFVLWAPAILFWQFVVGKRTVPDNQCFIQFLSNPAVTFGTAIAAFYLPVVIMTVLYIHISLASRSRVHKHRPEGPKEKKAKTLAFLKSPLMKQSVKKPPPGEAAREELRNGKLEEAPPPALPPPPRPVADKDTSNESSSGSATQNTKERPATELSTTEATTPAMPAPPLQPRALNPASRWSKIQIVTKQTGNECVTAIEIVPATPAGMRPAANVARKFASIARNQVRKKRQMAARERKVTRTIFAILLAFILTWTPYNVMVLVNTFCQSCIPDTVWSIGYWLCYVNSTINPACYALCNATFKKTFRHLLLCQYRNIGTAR

| Compound | effect on | method | tested at | inhibition [%] |
| --- | --- | --- | --- | --- |
| Cn1cncc1[C@@](O)(COc1ccc(C#N)cc1-c1ccc(OC(F)(F)F)cc1)c1ccc(C#N)cc1 | ligand displacement | – | 10 µM | -9.7 |
| CN1CC[C@@]2(C)c3cc(OC(=O)Nc4ccccc4)ccc3N(C)[C@@H]12 | ligand displacement | radioligand | 10 µM | 0.3 |
| c1ccc(C(NCCNC(c2ccccc2)c2ccccc2)c2ccccc2)cc1 | cell-free assay | – | 10 µM | 32 |
| Cc1ncc(C)n2nc(/C=C/c3nc(N4CCCC4)cc(N4CCOCC4)n3)nc12 | ligand displacement | – | 10 µM | 47 |
| N#CC1(c2ccccn2)CCN(Cc2cc(C(=O)O)c(=O)n3ccccc23)CC1 | cell-free assay | – | 10 µM | -2.36 |
| COCc1c(-c2cc3cc(C)cc(OC)c3s2)c2c(N)ncnn2c1CN1CCNC(=O)C1 | ligand displacement | radioligand | 10 µM | 6 |
| C[C@H](C(=O)N[C@H]1COc2ccccc2[C@@H]1S(C)(=O)=O)c1ccc(F)cc1 | cell-free assay | – | 10 µM | 6 |
| O=C(Nc1cccnn1)N1CCN([C@@H]2CCOc3cc(C(F)(F)F)ccc32)CC1 | cell-free assay | – | 20 µM | 15 |
